Hsp70 act: Hsp70 transcriptional activators, primary screen, cell-based, HeLa, Hsp70 promoter luciferase, luminescence, 10 µM | AID 1203, 2008 | HeLa Hsp70 promoter luciferase reporter; scaled: vehicle 0, proteasome-inhibitor control 100% | 200,000 compounds, 0.04% hits | activation, % at 10 µM;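 active = activation above the mean across all tested compounds plus 3 SD, cutoff set per campaign, cut at about 5.5% in these data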
L major viab: Leishmania major promastigote growth inhibition, primary screen; Leishmania major promastigotes, resazurin fluorescence viability; inhibition, % at 10 µM; 200,000 compounds, 9% hits; AID 1063, 2008; in the data active = inhibition above about 50%;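 note: promastigotes grown with compound for 44 hours at 28 °C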
T cruzi repl: inhibitors of intracellular T. cruzi growth, primary screen, luminescence, NIH3T3 host cells; T. cruzi beta-gal in NIH3T3, 90 h; inhibition, % (test concentration not listed); 300,000 compounds, 1.4% hits; AID 1885, 2009;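 active = mean inhibition across valid replicates above about 55%, limit read from the data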;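 note: signal also drops with host cell toxicity which is not excluded here; higher percent means less beta-gal luminescence so fewer parasites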
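assay system = mouse NIH/3T3 fibroblasts infected with β-gal-expressing T. cruzi Tulahuen C4 | input = 5,000 NIH/3T3 host cells per well | buffer or medium = DMEM plus 2% FBS | timing = 3 h host attachment, then at least 90 h co-culture | measured by = GalScreen luminescence, 60 min | evaluation = luminescence reflecting intracellular parasite burden, expressed as percent inhibition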
HSF-1 act: HSF-1 activators, primary screen, NIH3T3-HGL cells, MG132 stress, luminescence, single point | activation, % at 9 µM | AID 504408, 2011 | 300,000 compounds, 1.7% hits | NIH3T3-HGL HSF-1 luciferase reporter, 8 h; 100% = twice DMSO control signal;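 active = mean replicate activation of at least 50% with a set share of replicates each reaching 50%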
HSF1 inhib: HSF1 inhibitors in luciferase reporter cells, primary screen, cell-based, NIH3T3, luminescence | 300,000 compounds, 0.77% hits | NIH3T3-HGL HSE-luciferase, MG132-induced, luminescence 8 h; active compounds read low | activity change, negative = inhibition, % at 7.5 µM (by protocol);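 active = more than half of replicate wells show activity change below -50%, luminescence cut by over half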;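 note: luciferase reports HSF-1 transcriptional activity via heat shock element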
Hits are given with their value; - = inactive; . = no result shown. The full list was thinned out, with hits kept by preference.

SMILES	Hsp70 act	L major viab	T cruzi repl	HSF-1 act	HSF1 inhib
O=C(O)c1ccccc1-c1nc(-c2ccccc2)c(-c2ccccc2)[nH]1	-	-	-	-	-
CCNc1nc(SCCOc2ccc(Br)cc2)nc(N(C)C)n1	-	58	-	-	-
Cc1cccc(NC(=S)NNC(=O)c2cc3c(s2)CCC(C)C3)c1C (stereo not given)	-	-	-	-	-
CN(C)/C=C/C(=O)c1ncc(C(F)(F)F)cc1Cl	-	-	-	-	-
c1ccc2oc(SCc3cn4ccccc4n3)nc2c1	-	-	-	64	-
COc1ccc(Cc2nnc(NC(=O)c3cc(OC)c(OC)c(OC)c3)s2)cc1	.	.	-	-	-
C=CCOC(=O)C1=C(C)NC(SCC)=C(C#N)C1c1ccc(Cl)cc1 (stereo not given)	-	100	-	-	-
Cc1c(C(=O)NCc2cccnc2)sc2nc(-c3ccc(F)cc3)cn12	-	96.3	-	-	-
CCCCC(=Nc1ccccc1OC)C1=C(O)CC(c2ccccc2)CC1=O (stereo not given)	-	-	-	-	-
COC(=O)C1C(=O)C2=C(CC1C)NC(C)=C(C(=O)OCc1ccc(OC)cc1)C2c1ccc(C)o1 (stereo not given)	-	-	-	111.8	-
CC(C)(C)c1ccc(/C=C/C(=O)c2ccc(NC3=NCCCS3)cc2)cc1	-	100.4	57.5	-	-
Cc1noc(C)c1COc1cccc(C(=O)Nc2ccc(OCc3ccccc3)cc2)c1	-	53	-	-	-
Cc1cccc2c(=O)c(Br)c(C)n(Cc3ccccc3)c12	-	-	-	-	-
CC(/C=N/NC(=O)c1ccco1)=C\c1ccccc1	-	-	-	55	-
Clc1cc(Br)ccc1OCCn1ccnc1	-	-	-	-	-
CCCCn1cnc2c(c(-c3ccccc3)c(-c3ccccc3)n2Cc2ccco2)c1=N	.	.	-	-	-
O=[N+]([O-])c1ccc(CSC2=NCCN2)cc1	.	.	-	-	-
O=C1NC(=NCc2ccccc2)S/C1=C/c1ccc(O)cc1	-	63.1	-	-	-
Cc1ccc(C)c(NCCC#N)c1	-	52.5	-	-	-
COc1ccccc1C(CC(=O)O)NS(=O)(=O)c1ccc2c(c1)N(C(C)=O)CC(C)O2 (stereo not given)	.	.	-	-	-
COC(=O)C1=C(CN2CCc3ccccc32)NC(=O)NC1c1cc(C)ccc1C (stereo not given)	-	70.4	-	-	-
O=[N+]([O-])c1ccc(NCCCN2CCOCC2)c([N+](=O)[O-])c1	-	84	-	-	-
Cc1ccc[n+](C(C)C(=O)c2ccc(Cl)cc2)c1 (stereo not given)	.	.	-	-	-
Cc1oc(-c2cccc(Cl)c2)nc1CN1CCC(C(=O)NC2CC2)CC1	.	.	-	-	-
COc1ccc(S(=O)(=O)Cc2ccc(C(=O)N3CCN(c4ccc(Cl)cc4)CC3)o2)cc1	-	-	-	-	-
SMILES	Hsp70 act	L major viab	T cruzi repl	HSF-1 act	HSF1 inhib
COc1ccc(C(=O)c2c[nH]cc2-c2ccccc2)cc1	-	-	-	-	-56.5
CC1CC(C)CN(c2ccc(-n3cnnn3)cc2[N+](=O)[O-])C1 (stereo not given)	-	-	-	-	-
CCN(CC)c1ccc(NC(=O)c2cnccn2)cc1S(=O)(=O)Nc1ccc(OC)cc1	-	64	-	-	-
Cc1ccc(C(C)C)cc1OCC(=O)N/N=C/c1ccc2c(c1)OCCO2	-	90	-	-	-
Cc1noc(NS(=O)(=O)c2ccc(NC(=O)CSc3nnc4c(n3)[nH]c3ccccc34)cc2)c1C	-	57	-	-	-
O=C(c1ccccc1)N1CC(COc2ccccc2)OC(c2cccnc2)O1 (stereo not given)	-	54.0	-	-	-
CCCC(CCC)C(=O)NC1CCN(Cc2ccccc2)CC1	-	88.0	-	-	-
O=C(Cn1nc(Cc2ccncc2)c2ccccc2c1=O)N1CCN(C(=O)c2ccco2)CC1	-	-	-	-	-
C/C=C/c1ccc(OCCCCN2CCN(CC)CC2)c(OC)c1	-	86	-	-	-
CN(Cc1ccccc1)C(=O)C1CCN(S(=O)(=O)c2cccc3nonc23)CC1	.	.	-	-	-
Cc1ccc(NC(=O)[C@@H](C)NC(=O)[C@@H]2Cc3ccccc3CN2)cc1	.	.	-	-	-54.9
CCCN(CCC)CCCNC(=O)c1nn(-c2cccc(OC)c2)c(=O)c2ccccc12	-	-	-	-	-
CC(=O)c1cccc(NC(=O)c2oc(C)nc2C)c1	-	72	-	-	-
COc1ccc(S(=O)(=O)N2CCCCC2)cc1NC(=O)c1ccc(=O)[nH]c1	-	-	-	-	-
S=C(NCc1ccc2c(c1)OCO2)NCc1ccc2c(c1)OCO2	-	-	-	-	-
Cc1cc2c(cc1C)C(c1ccccc1Br)CC(=O)N2 (stereo not given)	-	99.5	-	-	-
O=C(c1n[nH]c2ccccc12)N1CCN(S(=O)(=O)c2ccc3ccccc3c2)CC1	-	55	-	-	-
O=C(NCCc1nc2ccccc2[nH]1)c1cccc(Br)c1	-	-	56	-	-
O=C(c1cc(-c2ccccn2)nc2c(Cl)cccc12)N1CCN(C(=O)C2CCCO2)CC1 (stereo not given)	-	-	-	-	-
CCOc1ccc(C(=O)c2ccc([N+](=O)[O-])cc2Cl)cc1	-	-	60	-	-
O=C(Nc1ccc(S(=O)(=O)Nc2ccccc2)cc1)c1ccc(CN2CCOCC2)cc1	-	82	-	-	-
N/C(=N\OC(=O)COc1ccc(Cl)cc1Cl)c1cccnc1	-	-	-	93	-
COc1ccc(-n2c3c(cc(C(=O)NNc4ccccc4)c2=O)C(=O)CC(C)(C)C3)cc1	-	60	-	-	-
Cc1c(O)c2c(=O)n(-c3ccccc3)c(-c3ccccc3)cc2oc1=O	-	-	-	-	-
O=C1NC2(C=Cc3c(ccc4ccccc34)O2)Oc2ccccc21 (stereo not given)	-	-	-	-	-
c1ccc2c(c1)OCCOCCOCCOCCOCCOc1ccccc1OCCOCCOCCO2	-	100	-	-	-
CCCCc1ccc(NC(=S)NCc2cccc(OC)c2)cc1	-	-	56.3	-	-
